Where a chain is given by its changes, count along the chain named. pIC50: −log10 of the molar value.
What was measured:
K155 of SIN3A [1] = molecular target: T1, K155 of SIN3A (Homo sapiens, UniProt Q96ST3); assay: gel-based ABPP, blockade of probe labeling of SIN3A; assay type: binding; details: read-out: apparent IC50, blockade of probe labeling of K155, lysates of HEK293T cells expressing Flag-SIN3A a.a. 1-400
T1 sequence (Q96ST3 1-400): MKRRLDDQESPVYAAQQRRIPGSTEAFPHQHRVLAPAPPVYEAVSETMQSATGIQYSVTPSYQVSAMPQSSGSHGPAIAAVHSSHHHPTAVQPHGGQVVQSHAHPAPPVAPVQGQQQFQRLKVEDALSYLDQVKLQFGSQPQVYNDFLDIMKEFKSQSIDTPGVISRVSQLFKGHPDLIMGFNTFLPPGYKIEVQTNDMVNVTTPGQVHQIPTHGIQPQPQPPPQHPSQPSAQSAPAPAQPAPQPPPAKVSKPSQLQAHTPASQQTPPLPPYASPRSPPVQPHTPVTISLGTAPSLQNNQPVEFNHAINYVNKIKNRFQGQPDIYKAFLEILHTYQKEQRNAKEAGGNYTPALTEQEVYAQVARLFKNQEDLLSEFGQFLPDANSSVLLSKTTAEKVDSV

K155 of SIN3A [2] = molecular target: T2, K155 of SIN3A (Homo sapiens, UniProt Q96ST3); assay: competitive isoTOP-ABPP, SIN3A K155; assay type: binding; details: 50 μM, human cancer cell proteomes
T2 sequence (Q96ST3 1-1273): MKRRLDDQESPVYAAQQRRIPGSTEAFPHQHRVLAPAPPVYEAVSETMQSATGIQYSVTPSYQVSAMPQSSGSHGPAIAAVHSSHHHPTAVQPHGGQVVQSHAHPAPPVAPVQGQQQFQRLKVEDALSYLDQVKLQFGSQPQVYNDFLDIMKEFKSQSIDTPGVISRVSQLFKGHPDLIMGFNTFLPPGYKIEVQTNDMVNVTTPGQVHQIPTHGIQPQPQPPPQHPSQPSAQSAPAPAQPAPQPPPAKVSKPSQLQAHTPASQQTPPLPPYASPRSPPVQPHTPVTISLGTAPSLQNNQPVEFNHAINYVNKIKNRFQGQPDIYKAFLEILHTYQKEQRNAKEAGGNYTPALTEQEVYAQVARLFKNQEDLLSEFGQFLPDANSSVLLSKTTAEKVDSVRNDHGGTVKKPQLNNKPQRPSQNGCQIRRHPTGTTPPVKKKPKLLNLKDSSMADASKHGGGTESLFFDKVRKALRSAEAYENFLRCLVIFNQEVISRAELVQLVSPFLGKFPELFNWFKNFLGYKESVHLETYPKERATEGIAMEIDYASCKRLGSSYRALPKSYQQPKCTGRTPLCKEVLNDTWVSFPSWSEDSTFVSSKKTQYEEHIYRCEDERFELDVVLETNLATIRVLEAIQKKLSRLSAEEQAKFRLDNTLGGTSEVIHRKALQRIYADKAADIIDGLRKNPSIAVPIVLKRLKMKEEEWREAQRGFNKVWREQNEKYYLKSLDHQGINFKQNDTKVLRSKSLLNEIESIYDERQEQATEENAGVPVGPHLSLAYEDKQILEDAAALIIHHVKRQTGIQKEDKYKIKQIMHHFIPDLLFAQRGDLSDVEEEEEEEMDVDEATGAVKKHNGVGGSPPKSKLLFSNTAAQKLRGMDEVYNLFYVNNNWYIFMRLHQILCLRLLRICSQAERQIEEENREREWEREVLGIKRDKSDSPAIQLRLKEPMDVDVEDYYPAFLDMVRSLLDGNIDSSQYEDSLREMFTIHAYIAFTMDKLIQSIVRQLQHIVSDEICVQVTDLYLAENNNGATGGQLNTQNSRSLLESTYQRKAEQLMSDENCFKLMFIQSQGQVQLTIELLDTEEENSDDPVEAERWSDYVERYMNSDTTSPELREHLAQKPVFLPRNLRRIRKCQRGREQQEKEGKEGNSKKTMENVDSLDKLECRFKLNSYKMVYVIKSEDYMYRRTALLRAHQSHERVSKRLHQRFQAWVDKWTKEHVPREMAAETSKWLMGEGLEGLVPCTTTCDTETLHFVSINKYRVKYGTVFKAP
Summary of the method: (§1)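 Human cancer cell proteomes were pretreated with an amine-reactive electrophilic fragment (50–100 μM) or DMSO, then probe 1 (100 μM). Labeled proteins were CuAAC-conjugated to isotopic TEV-cleavable azide-biotin tags (DMSO heavy, fragment light), combined and analysed by isoTOP-ABPP. R = DMSO/fragment MS1 peak ratio of probe-labeled peptides. R ≥ 4 (≥75% loss of enrichment) defines liganding.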

TGIF1-SIN3A interaction = molecular target: T3, TGIF1-SIN3A interaction (Homo sapiens, UniProt Q96ST3); assay: SILAC co-immunoprecipitation-MS proteomics, SIN3A-TGIF1; assay type: biochemical; details: 50 μM, 1 h, co-IP MS proteomics
T3 sequence (Q96ST3 1-400): T1 sequence (Q96ST3 1-400)
Summary of the method: (§2)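 HEK293T cells were metabolically labeled with isotopically differentiated amino acids. Heavy cells were transfected with Flag-SIN3A and light cells with Flag-GFP. Cells were lysed and anti-Flag immunoprecipitated. Heavy and light IPs were combined, trypsin-digested and run on LC-MS/MS. SIN3A interactors were proteins enriched >five-fold over GFP. Paired comparisons were WT vs K155W-SIN3A, and DMSO vs test compound (50 μM, 1 h) on WT.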

TGIF2-SIN3A interaction = molecular target: T4, TGIF2-SIN3A interaction (Homo sapiens, UniProt Q96ST3); assay: SILAC co-immunoprecipitation-MS proteomics, SIN3A-TGIF2; assay type: biochemical; details: 50 μM, 1 h, co-IP MS proteomics
T4 sequence (Q96ST3 1-400): T1 sequence (Q96ST3 1-400)
Summary of the method: as §2

SIN3A-TGIF1 interaction = molecular target: T5, SIN3A-TGIF1 interaction (Homo sapiens, UniProt Q96ST3); assay: co-immunoprecipitation western blot, Flag-SIN3A / Myc-TGIF1; assay type: biochemical; details: 50 μM, 1 h, anti-Myc blotting
T5 sequence (Q96ST3 1-400): T1 sequence (Q96ST3 1-400)
Summary of the method: (§3)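 Flag-SIN3A (a.a. 1-400, WT or K155 mutants) or Flag-GFP was co-expressed in HEK 293T cells with Myc-TGIF1 or Myc-TGIF2. Lysates were treated with DMSO or test compound (50 μM, 1 h), immunoprecipitated and analysed by anti-Myc western blot. Four biological replicates, mean ± SD. Unpaired Student's t-test, WT + compound vs K155R + compound.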

SIN3A-TGIF2 interaction = molecular target: T6, SIN3A-TGIF2 interaction (Homo sapiens, UniProt Q96ST3); assay: co-immunoprecipitation western blot, Flag-SIN3A / Myc-TGIF2; assay type: biochemical; details: 50 μM, 1 h
T6 sequence (Q96ST3 1-400): T1 sequence (Q96ST3 1-400)
Summary of the method: as §3

[3] = molecular target: T7, SIN3A K155R-TGIF1 interaction (Homo sapiens, UniProt Q96ST3, K155R); assay: co-immunoprecipitation western blot, Flag-SIN3A K155R / Myc-TGIF1; assay type: biochemical; details: 50 μM, 1 h
T7 sequence (Q96ST3 1-400 K155R): T1 sequence (Q96ST3 1-400) with K155R
Summary of the method: as §3

K35 in transthyretin TTR = K35 in transthyretin TTR (Homo sapiens, UniProt P02766); assay: competitive isoTOP-ABPP, TTR K35; assay type: binding; details: compared with fragments 29 and 30
Summary of the method: as §1

NUDT2 [4] = molecular target: T8, NUDT2 (Homo sapiens, UniProt P50583); assay: gel-based ABPP, blockade of probe labeling of NUDT2; assay type: binding; details: read-out: apparent IC50, blockade of probe labeling of NUDT2
T8 sequence (P50583 whole entry): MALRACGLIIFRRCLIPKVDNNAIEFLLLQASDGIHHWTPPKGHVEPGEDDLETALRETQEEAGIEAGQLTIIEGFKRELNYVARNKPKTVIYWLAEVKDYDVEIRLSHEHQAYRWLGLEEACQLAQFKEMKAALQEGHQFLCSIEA
Summary of the method: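 Flag-tagged NUDT2 was recombinantly expressed in HEK 293T cells. Samples were treated with test compound, then a lysine-reactive probe, and analysed by gel-based ABPP. Apparent IC50 is from blockade of probe labeling of the liganded lysine.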

NUDT2 [5] = molecular target: T8, NUDT2; assay: NUDT2 substrate assay; assay type: biochemical; details: compared with gel-based ABPP IC50 of 2 μM
K89 of NUDT2 = K89 of NUDT2 (Homo sapiens, UniProt P50583); assay: competitive isoTOP-ABPP, NUDT2 K89; assay type: binding
K89 of NUDT2, sequence (P50583 whole entry): as above
Summary of the method: as §1

O=C(Oc1c(F)c(F)c(F)c(F)c1F)c1cc(C(F)(F)F)cc(C(F)(F)F)c1 [fragment 21]
pIC50 (K155 of SIN3A [1]): 5.30 | R value (DMSO/fragment) for tryptic peptide containing K155 (K155 of SIN3A [2]): 20 | blockade of probe 1 labeling of K155 (K155 of SIN3A [2]): > 95% | effect on TGIF1-SIN3A interaction (TGIF1-SIN3A interaction): strongly blocked | effect on TGIF2-SIN3A interaction (TGIF2-SIN3A interaction): marginal effect | effect on co-immunoprecipitation of TGIF1 with SIN3A (SIN3A-TGIF1 interaction): blocked | effect on co-immunoprecipitation of TGIF2 with SIN3A (SIN3A-TGIF2 interaction): partial blockade | effect on SIN3A-TGIF1 interaction with K155R mutant [3]: conferred resistance

O=C(Oc1ccc([N+](=O)[O-])cc1[N+](=O)[O-])c1cc(C(F)(F)F)cc(C(F)(F)F)c1 [fragment 31]
targeting of K35 of TTR (K35 in transthyretin TTR): preferentially targeted

COC(=O)NC(=NC(=O)OCC1c2ccccc2-c2ccccc21)n1cccn1 [fragment 49]
pIC50 (NUDT2 [4]): 5.70 | IC50, inhibition of NUDT2 activity (NUDT2 [5]): equivalent IC50 value | reactivity with K89 of NUDT2 (K89 of NUDT2): preferentially reacting
